KCNQ1 act: potentiates or activates the human KCNQ1 potassium channel. AID 2648. actives 0.35% (n = 310,000). CHO-K1 KCNQ1, thallium flux FluxOR fluorescence; stronger effect = higher value. B-score at 10 µM. P51787;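 active = fluorescence ratio B-score, a plate-corrected score, at least three library SD, with initial intensity B-score within 5 SD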
Target sequence (P51787 whole entry, looked up): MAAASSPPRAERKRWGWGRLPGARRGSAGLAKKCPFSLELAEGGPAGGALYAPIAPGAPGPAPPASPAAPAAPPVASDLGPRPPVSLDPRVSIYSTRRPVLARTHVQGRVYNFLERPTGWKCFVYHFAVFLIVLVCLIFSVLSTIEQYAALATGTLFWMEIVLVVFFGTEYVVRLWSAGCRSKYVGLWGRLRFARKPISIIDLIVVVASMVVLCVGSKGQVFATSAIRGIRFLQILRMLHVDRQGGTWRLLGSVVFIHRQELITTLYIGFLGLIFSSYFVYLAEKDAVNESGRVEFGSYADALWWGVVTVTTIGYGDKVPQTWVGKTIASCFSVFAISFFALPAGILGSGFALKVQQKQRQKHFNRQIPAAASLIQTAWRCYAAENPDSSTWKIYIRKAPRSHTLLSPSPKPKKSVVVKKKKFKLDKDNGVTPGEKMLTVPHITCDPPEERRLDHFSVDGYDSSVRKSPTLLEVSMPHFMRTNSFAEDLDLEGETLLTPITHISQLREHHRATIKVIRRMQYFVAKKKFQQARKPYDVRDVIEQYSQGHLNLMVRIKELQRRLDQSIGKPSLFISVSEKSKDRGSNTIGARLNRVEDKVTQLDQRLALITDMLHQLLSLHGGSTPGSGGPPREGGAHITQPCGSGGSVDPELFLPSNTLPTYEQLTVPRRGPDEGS
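Assay system: stable KCNQ1 CHO-K1 line; medium: assay buffer, equal DMSO in all wells; timing: 90 min dye loading and 20 min compound exposure, both at room temperature; technique: kinetic FluxOR thallium fluorescence, 10-s 1-Hz baseline, 110-s post-stimulus read; read-out basis: B score of baseline-normalized fluorescence ratio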
KCNQ1 block: human KCNQ1 channel inhibition; P51787; CHO-K1 KCNQ1, FluxOR thallium flux fluorescence; stronger effect = higher value; B-score at 10 µM; actives 1.3% (n = 310,000);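 active = compounds whose thallium flux B-score, printed positive for inhibition, exceeds three library SD while starting fluorescence stays within three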;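 note: channel opened by potassium depolarization with thallium stimulus after 20 min compound exposure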
hERG protect: compounds protecting human hERG from proarrhythmic drug block. Q12809. CHO-hERG, FluxOR thallium flux, dofetilide IC70 present. activation (rescue from dofetilide block), less the hit threshold, % at 10 µM. actives 0.51% (n = 310,000). AID 1511;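 active = activation above the mean of controls blocked by dofetilide plus 5 SD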;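 note: thallium influx through hERG after potassium depolarization seen as dye fluorescence rise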
KCC2 mod: KCC2 (human) Cl- transport modulation | KCC2 cells, thallium flux FluoZin-2 fluorescence | B-score of Tl+ flux slope (higher = more flux/activation; lower = inhibition) at 10 µM | AID 1456 | actives 2.2% (n = 190,000) | Q9H2X9;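 active = thallium flux slope and its plate-corrected score both differing from the plate sample mean at a set confidence after two filtering rounds, in either direction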;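 note: slope of fluorescence scaled to starting intensity during 10 to 20 s after thallium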
KCNK9 inh: blocks the human KCNK9 two-pore domain potassium channel. actives 1.2% (n = 310,000). Q9NPC2. HEK293 KCNK9, FluxOR thallium flux fluorescence; stronger effect = lower value. B-score at 10 µM. AID 488922;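 active = ratio B-score over 3 SD below the library mean, with starting fluorescence within 5 SD of its mean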;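 note: negative B-score means less thallium flux so channel inhibition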
KCNK3 block: human KCNK3 channel inhibition, primary screen | O14649 | CHO-KCNK3 thallium flux, FluxOR fluorescence; stronger effect = lower value | B-score at 10 µM | actives 0.84% (n = 340,000);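 active = B-score under library mean minus 4 SD, starting fluorescence ratio at most library mean plus 5 SD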;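 note: more negative B-score means stronger inhibition of thallium flux through KCNK3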
KCNQ1 block val: human KCNQ1 channel inhibition, validation assay. shares compounds with KCNQ1 block. actives 93% (n = 1,600). KCNQ1 cell line, FluxOR thallium flux fluorescence. inhibition, % at 10 µM. AID 588353;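 active = primary screen active, with duplicate mean exceeding buffer control mean plus 3 SD of buffer wells, cut at about 28% in these data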;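 note: 0% = buffer control ratio and 100% = XE991 inhibitor control ratio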
CHO Tl flux: KCNQ1 inhibitor counter-screen hit in parental CHO cells; parental CHO-K1, FluxOR thallium flux fluorescence ratio; stronger effect = lower value; zero means no signal rise above baseline; actives 21% (n = 1,600); fluorescence ratio (Tl flux) at 10 µM; shares compounds with KCNQ1 block;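 active = mean of duplicate thallium-flux fluorescence ratios in parental host cells more than 5 SD below the buffer control mean, cut at about 0.38 in these data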;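 note: ratio is peak minus minimum fluorescence divided by baseline fluorescence; actives read low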
KCNQ1 ephys val: human KCNQ1 inhibition validated by electrophysiology; shares compounds with KCNQ1 block; KCNQ1-CHO cells, automated patch clamp current; calls only at 10 µM; actives 20% (n = 490);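 active = KCNQ1 current drop exceeding 3 SD of negative control wells, seen in both duplicate runs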;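 note: steady state current during a 2 s step from -80 to +40 mV; negative values mean current inhibition and positive values mean potentiation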
KCNQ2 spec: selectivity of KCNQ1 inhibitors: inhibition of rat KCNQ2 channel; shares compounds with KCNQ1 block; KCNQ2 cells, FluxOR thallium flux fluorescence; actives 71% (n = 1,600); inhibition, % at 10 µM;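 active = mean percent inhibition of the KCNQ2 thallium signal more than 5 SD above the buffer-only control wells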;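 note: KCNQ2 expressed in CHO cells; 0% = buffer control wells and 100% = XE-991 inhibitor control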
KCNQ1-KCNE1 inh: human KCNQ1/KCNE1 inhibition in KCNQ1 specificity screen. shares compounds with KCNQ1 block. KCNQ1/KCNE1 cells, FluxOR thallium flux fluorescence. inhibition, % at 10 µM. actives 77% (n = 1,600). AID 652147;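 active = mean percent inhibition of duplicate wells above the buffer-only control mean plus 3 SD of those controls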;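 note: 0% = buffer only wells and 100% = XE-991 inhibitor control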
An asterisk follows results filed as active; i = inactive; . = no result shown; + = active, no number. Compounds with a hit are over-represented: about 4.1% of the library has one in this group of screens.

SMILES	KCNQ1 act	KCNQ1 block	hERG protect	KCC2 mod	KCNK9 inh	KCNK3 block	KCNQ1 block val	CHO Tl flux	KCNQ2 spec	KCNQ1-KCNE1 inh	others
CCOC(=O)C1CCCN(C(=O)CCc2nc3sc4c(c3c(=O)[nH]2)CCCC4)C1 (stereo not drawn)	.	.	.	.	.	i	.	.	.	.
CS(=O)(=O)c1ncc(Cl)c(C(=O)Nc2ccc(OC(F)F)cc2)n1	i	6*	-21.4	.	i	i	74.0*	0.342*	i	118.0%*
CC[C@@H]1CC=C[C@H]2[C@H]1C(=O)N(Cc1ccccc1)[C@H]2c1ccoc1	i	9*	-28.9	-2.1	i	i	78.0*	0.377*	103.7%*	114.5%*
CCOC(=O)c1sc2nc(CC(=O)OC)nc(NCCN(CC)CC)c2c1C	i	i	-6.9	-0.245	i	i	.	.	.	.
CCCCN(CC)S(=O)(=O)c1ccc2c(c1)CCCN2C(C)=O	i	i	-6.8	-0.562	i	i	.	.	.	.
COc1ccc(/C=N/Nc2ccc(C(=O)O)cc2)cc1Br	i	i	-5.0	-0.501	i	i	.	.	.	.
CCC(=O)N(Cc1ccco1)c1nc(C(=O)Nc2ccc(Cl)cc2)c(C)s1	i	9*	-13.6	-0.294	i	i	87.5*	0.454	63.3%*	111.0%*
Oc1ccc2nnc3c(Br)cnn3c2c1	i	24*	-44.0	.	i	i	+	0.042*	i	i
O=C(CSc1nnc(NC(=O)C2CCC2)s1)Nc1ccccc1F	i	i	-4.3	.	i	i	.	.	.	.
CC1C(=O)C(C)C(c2cc(Cl)ccc2O)NC1c1cc(Cl)ccc1O (stereo not drawn)	i	10*	-15.8	.	i	i	83.5*	0.427	82.7%*	122.5%*
O=S(=O)(Nc1c(O)ccc2ccccc12)c1ccc(F)cc1	i	10*	-21.3	.	i	i	42.5*	0.642	i	55.0%*
CCOc1ccc(C2CC(c3cccc(OC)c3OC)n3nnnc3N2)cc1Cl (stereo not drawn)	i	7*	-6.9	1.1	i	i	0.0	0.517	59.0%*	i
COc1ccc(CCN2C(=O)c3[nH]nc(-c4ccccc4O)c3C2c2cccc(Cl)c2)cc1 (stereo not drawn)	i	9*	-3.5	-0.00561	i	i	109.0*	0.458	90.3%*	139.5%*	KCNQ1 ephys val=+
CCOC(=O)c1ccc(NC(=O)c2nn(C)cc2Br)cc1	i	i	-3.6	.	i	i	.	.	.	.
CC(Oc1cccc(Cl)c1)C(=O)Nc1ccccc1N1CCCCC1 (stereo not drawn)	i	9*	-10.7	.	-7.81*	i	115.5*	0.469	83.7%*	138.5%*	KCNQ1 ephys val=i
CC(c1ccccc1)N(C)C(=O)CSc1nnc(C2CC2)n1C1CC1 (stereo not drawn)	.	.	.	.	.	i	.	.	.	.
Cc1nn(-c2ccccc2)c2c1C(c1ccc(F)cc1F)C(C#N)=C(N)O2 (stereo not drawn)	i	7*	-5.6	0.818	i	i	45.0*	0.506	i	52.5%*
Cc1ccc2c(c1)[C@H]1[C@H](CO2)[C@H](c2ccccc2)[C@]2(C)C(=O)NCC(=O)N12	.	.	.	.	.	i	.	.	.	.
